ChEMBL document CHEMBL5058577, “EUbOPEN Chemogenomics Library 2 (Multiplex)” (2022)

System: Fibroblast
Experiment: Multiplex assay against human fibroblast
Format: toxicity, cell-based
How it was run: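 Live cells carried four stains from seeding: Hoechst33342, BioTracker Green Microtubule Cytoskeleton Dye, MitoTracker Red and Annexin V Alexa Fluor 680. They were imaged on a CQ1 microscope at 37°C and 5% CO2 after compound addition. Using CellPathfinder machine-learning gating, cells were split into Hoechst high-intensity objects or normal cells, normal cells into healthy, pyknosed or fragmented nuclei, and pyknosed cells into mitotic or apoptotic; tubulin, mitochondrial-mass and membrane-permeability phenotypes are per cents of healthy-nucleus cells.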

[1] = 12 h, 1 µM, compound concentration 1 uM, replicate 1
[2] = 12 h, 1 µM, compound concentration 1 uM, replicate 2
[3] = 12 h, 10 µM, compound concentration 10 uM, replicate 1
[4] = 12 h, 10 µM, compound concentration 10 uM, replicate 2
[5] = 24 h, 1 µM, compound concentration 1 uM, replicate 1
[6] = 24 h, 1 µM, compound concentration 1 uM, replicate 2
[7] = 24 h, 10 µM, compound concentration 10 uM, replicate 1
[8] = 24 h, 10 µM, compound concentration 10 uM, replicate 2
[9] = 48 h, 1 µM, compound concentration 1 uM, replicate 1
[10] = 48 h, 1 µM, compound concentration 1 uM, replicate 2
[11] = 48 h, 10 µM, compound concentration 10 uM, replicate 1
[12] = 48 h, 10 µM, compound concentration 10 uM, replicate 2

## C[C@@H]1CC(=O)Nc2cccc(-c3ccc4c(c3)c(-c3cnn(C)c3)nn4C)c2N1
[1]
  Population Apoptotic (%): 38%
  Population Fragmented Nuclei (%): 20%
  Population Healthy Nuclei (%): 63%
  Population Hoechst High Intensity Objects (%): 1%
  Population Membrane Permeable-Phenotype (%): 0%
  Population Mitochondria Different-Phenotype (%): 4%
  Population Mitotic Cells (%): 61%
  Population Normal (%): 98%
  Population Pyknosed Nuclei (%): 15%
  Population Tubulin-Different-Phenotype (%): 31%
  Total Cell Count: 115
[2]
  Population Fragmented Nuclei (%): 26%
  Population Healthy Nuclei (%): 47%
  Population Hoechst High Intensity Objects (%): 5%
  Population Membrane Permeable-Phenotype (%): 8%
  Population Mitochondria Different-Phenotype (%): 12%
  Population Normal (%): 94%
  Population Pyknosed Nuclei (%): 26%
  Population Tubulin-Different-Phenotype (%): 51%
  Total Cell Count: 105
[3]
  Population Apoptotic (%): 40%
  Population Fragmented Nuclei (%): 17%
  Population Healthy Nuclei (%): 65%
  Population Hoechst High Intensity Objects (%): 5%
  Population Membrane Permeable-Phenotype (%): 1%
  Population Mitochondria Different-Phenotype (%): 19%
  Population Mitotic Cells (%): 59%
  Population Normal (%): 94%
  Population Pyknosed Nuclei (%): 17%
  Population Tubulin-Different-Phenotype (%): 63%
  Total Cell Count: 161
[4]
  Population Apoptotic (%): 30%
  Population Fragmented Nuclei (%): 11%
  Population Healthy Nuclei (%): 58%
  Population Hoechst High Intensity Objects (%): 6%
  Population Membrane Permeable-Phenotype (%): 7%
  Population Mitochondria Different-Phenotype (%): 5%
  Population Mitotic Cells (%): 69%
  Population Normal (%): 93%
  Population Pyknosed Nuclei (%): 30%
  Population Tubulin-Different-Phenotype (%): 68%
  Total Cell Count: 126
[5]
  Population Apoptotic (%): 57%
  Population Fragmented Nuclei (%): 16%
  Population Healthy Nuclei (%): 67%
  Population Hoechst High Intensity Objects (%): 2%
  Population Membrane Permeable-Phenotype (%): 2%
  Population Mitochondria Different-Phenotype (%): 5%
  Population Mitotic Cells (%): 42%
  Population Normal (%): 97%
  Population Pyknosed Nuclei (%): 15%
  Population Tubulin-Different-Phenotype (%): 33%
  Total Cell Count: 122
[6]
  Population Apoptotic (%): 35%
  Population Fragmented Nuclei (%): 29%
  Population Healthy Nuclei (%): 50%
  Population Hoechst High Intensity Objects (%): 7%
  Population Membrane Permeable-Phenotype (%): 11%
  Population Mitochondria Different-Phenotype (%): 9%
  Population Mitotic Cells (%): 65%
  Population Normal (%): 92%
  Population Pyknosed Nuclei (%): 19%
  Population Tubulin-Different-Phenotype (%): 60%
  Total Cell Count: 112
[7]
  Population Apoptotic (%): 75%
  Population Fragmented Nuclei (%): 19%
  Population Healthy Nuclei (%): 69%
  Population Hoechst High Intensity Objects (%): 10%
  Population Membrane Permeable-Phenotype (%): 0%
  Population Mitochondria Different-Phenotype (%): 15%
  Population Mitotic Cells (%): 25%
  Population Normal (%): 89%
  Population Pyknosed Nuclei (%): 11%
  Population Tubulin-Different-Phenotype (%): 66%
  Total Cell Count: 158
[8]
  Population Apoptotic (%): 42%
  Population Fragmented Nuclei (%): 13%
  Population Healthy Nuclei (%): 57%
  Population Hoechst High Intensity Objects (%): 5%
  Population Membrane Permeable-Phenotype (%): 1%
  Population Mitochondria Different-Phenotype (%): 4%
  Population Mitotic Cells (%): 57%
  Population Normal (%): 94%
  Population Pyknosed Nuclei (%): 29%
  Population Tubulin-Different-Phenotype (%): 76%
  Total Cell Count: 119
[9]
  Population Apoptotic (%): 50%
  Population Fragmented Nuclei (%): 25%
  Population Healthy Nuclei (%): 60%
  Population Hoechst High Intensity Objects (%): 5%
  Population Membrane Permeable-Phenotype (%): 1%
  Population Mitochondria Different-Phenotype (%): 6%
  Population Mitotic Cells (%): 50%
  Population Normal (%): 94%
  Population Pyknosed Nuclei (%): 14%
  Population Tubulin-Different-Phenotype (%): 21%
  Total Cell Count: 114
[10]
  Population Apoptotic (%): 30%
  Population Fragmented Nuclei (%): 36%
  Population Healthy Nuclei (%): 50%
  Population Hoechst High Intensity Objects (%): 2%
  Population Membrane Permeable-Phenotype (%): 12%
  Population Mitochondria Different-Phenotype (%): 8%
  Population Mitotic Cells (%): 69%
  Population Normal (%): 97%
  Population Pyknosed Nuclei (%): 13%
  Population Tubulin-Different-Phenotype (%): 60%
  Total Cell Count: 102
[11]
  Population Apoptotic (%): 92%
  Population Fragmented Nuclei (%): 17%
  Population Healthy Nuclei (%): 73%
  Population Hoechst High Intensity Objects (%): 3%
  Population Membrane Permeable-Phenotype (%): 0%
  Population Mitochondria Different-Phenotype (%): 19%
  Population Mitotic Cells (%): 7%
  Population Normal (%): 96%
  Population Pyknosed Nuclei (%): 8%
  Population Tubulin-Different-Phenotype (%): 68%
  Total Cell Count: 162
[12]
  Population Apoptotic (%): 60%
  Population Healthy Nuclei (%): 62%
  Population Hoechst High Intensity Objects (%): 4%
  Population Membrane Permeable-Phenotype (%): 6%
  Population Mitochondria Different-Phenotype (%): 2%
  Population Mitotic Cells (%): 39%
  Population Normal (%): 95%
  Population Pyknosed Nuclei (%): 19%
  Population Tubulin-Different-Phenotype (%): 69%
  Total Cell Count: 122
